Each structure is given as a SMILES string. Calls of active or inactive are those of the source. No cut-off for these calls is given here.

The target of assay [1] is T1, Nucleotide-binding oligomerization domain-containing protein 1 (Homo sapiens) (UniProt Q9Y239).
T1 sequence (whole entry): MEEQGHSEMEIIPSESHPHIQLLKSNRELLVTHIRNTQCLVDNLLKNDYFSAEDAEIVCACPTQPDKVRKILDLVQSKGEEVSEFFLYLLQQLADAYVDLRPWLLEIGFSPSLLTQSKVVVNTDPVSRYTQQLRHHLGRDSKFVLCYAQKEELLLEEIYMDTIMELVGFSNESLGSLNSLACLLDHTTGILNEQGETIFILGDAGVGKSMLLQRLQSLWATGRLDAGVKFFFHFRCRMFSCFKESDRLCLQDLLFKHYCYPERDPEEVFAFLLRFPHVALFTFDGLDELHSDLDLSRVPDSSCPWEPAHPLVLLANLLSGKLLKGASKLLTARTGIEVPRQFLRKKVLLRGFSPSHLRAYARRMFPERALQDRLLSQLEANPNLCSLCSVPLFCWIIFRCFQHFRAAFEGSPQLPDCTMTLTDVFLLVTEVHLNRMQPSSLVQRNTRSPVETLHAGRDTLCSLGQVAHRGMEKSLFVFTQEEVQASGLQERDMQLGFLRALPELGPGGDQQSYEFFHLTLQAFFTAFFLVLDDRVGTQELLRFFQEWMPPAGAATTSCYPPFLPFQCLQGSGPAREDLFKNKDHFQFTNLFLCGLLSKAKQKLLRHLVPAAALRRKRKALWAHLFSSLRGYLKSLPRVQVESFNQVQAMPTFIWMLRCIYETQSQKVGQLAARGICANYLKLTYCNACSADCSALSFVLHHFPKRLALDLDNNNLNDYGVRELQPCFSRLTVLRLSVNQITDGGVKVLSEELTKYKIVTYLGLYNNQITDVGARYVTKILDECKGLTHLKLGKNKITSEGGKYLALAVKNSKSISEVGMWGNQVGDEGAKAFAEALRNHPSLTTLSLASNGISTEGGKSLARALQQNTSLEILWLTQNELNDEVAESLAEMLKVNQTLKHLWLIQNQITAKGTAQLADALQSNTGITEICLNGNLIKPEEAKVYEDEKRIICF
Nature of the assay: Inhibition of NOD1 in human PBMC-derived macrophages assessed as reduction in C12-iE-DAP-stimulated IL6 mRNA expression at 10 uM preincubated for 1 hr followed by C12-iE-DAP stimulation for 90 mins by RT-qPCR analysis. In a few lines: (§1)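 Human CD14+ monocytes from donor PBMC, differentiated 7 days with M-CSF 20 ng/mL to macrophages; 1.0 × 10^6 cells pretreated 1 h with compound (final 0.1% DMSO), then C12-iE-DAP 500 ng/mL or MDP 5 μg/mL for 90 min. IL-6/TNF-α mRNA by qRT-PCR, normalized to GAPDH; stimulated response set to 100%.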
For orientation: Quantitative PCR measures a nucleic acid by following its amplification.

In assay [2] the target is T1, Nucleotide-binding oligomerization domain-containing protein 1 (Homo sapiens). Nature of the assay: Inhibition of NOD1 in human THP1 cells assessed as suppression of C12-iE-DAP-stimulated RIP2 phosphorylation at 1 to 10 uM preincubated for 1 hr followed by C12-iE-DAP stimulation after 45 mins by Western blot analysis. The assay is classed as cell-based. The gist of the method:
(§2)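 PMA (20 ng/mL, 48 h)-differentiated THP1 macrophages rested 24 h in PMA-free medium, serum-starved (0.1% FBS) overnight, pretreated 1 h with compound, stimulated 45 min with C12-iE-DAP 50 ng/mL. Lysates run on 8% SDS-PAGE, immunoblotted for phospho and total RIP2, p38, JNK, ERK and IκBα.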
For orientation: Immunoblotting shows a protein as a band on a membrane.

For assay [3] the target is unchanged. Description: Inhibition of NOD1 in human PBMC-derived macrophages assessed as reduction in C12-iE-DAP-stimulated TNFalpha mRNA expression at 10 uM preincubated for 1 hr followed by C12-iE-DAP stimulation for 90 mins by RT-qPCR analysis. In a few lines:
as §1

Assay [4] shares this target. Nature of the assay: Antagonist activity at human NOD1 expressed in HEK-blue cells assessed as inhibition of C12-iE-DAP-stimulated cell activation at 5 uM preincubated for 3 hrs followed by C12-iE-DAP addition measured after 20 hrs by SEAP reporter gene assay. It counts as cell-based.
For assay [5] the target is unchanged. Description: Inhibition of NOD1 in human PBMC-derived macrophages assessed as reduction in C12-iE-DAP-stimulated IL6 mRNA expression preincubated for 1 hr followed by C12-iE-DAP stimulation for 90 mins by RT-qPCR analysis. In a few lines:
as §1

Assay [6] is filed under the species Homo sapiens. Description: Inhibition of human SEAP assessed as decrease in substrate hydrolysis at 10 uM.
Assay [7] addresses T2, Nucleotide-binding oligomerization domain-containing protein 2 (Homo sapiens, UniProt Q9HC29). Nature of the assay: Antagonist activity at human NOD2 expressed in HEK-Blue cells assessed as inhibition of MDP-stimulated cell activation at 5 uM preincubated for 3 hrs followed by MDP addition measured after 20 hrs by SEAP reporter gene assay. It counts as cell-based. Background: Reporter assays use an easily measured gene product as a stand-in for the process of interest.

In assay [8] the target is T1, Nucleotide-binding oligomerization domain-containing protein 1 (Homo sapiens). Description: Inhibition of NOD1 in human PBMC-derived macrophages assessed as reduction in C12-iE-DAP-stimulated TNFalpha mRNA expression preincubated for 1 hr followed by C12-iE-DAP stimulation for 90 mins by RT-qPCR analysis. The gist of the method:
as §1

For assay [9] the target is unchanged. Description: Inhibition of NOD1 in human THP1 cells assessed as reduction of C12-iE-DAP-mediated decrease in IkBalpha levels at 1 to 10 uM preincubated for 1 hr followed by C12-iE-DAP addition measured after 45 mins by Western blot analysis. The assay is classed as cell-based. The gist of the method: as §2
The target is the same in assay [10]. Nature of the assay: Inhibition of NOD1 in human THP1 cells assessed as suppression of C12-iE-DAP-stimulated p38 phosphorylation at 1 to 10 uM preincubated for 1 hr followed by C12-iE-DAP stimulation after 45 mins by Western blot analysis. The assay is classed as cell-based. In a few lines:
as §2

Assay [11] shares this target. Nature of the assay: Inhibition of NOD1 in human THP1 cells assessed as suppression of C12-iE-DAP-stimulated JNK phosphorylation at 1 to 10 uM preincubated for 1 hr followed by C12-iE-DAP stimulation after 45 mins by Western blot analysis. The assay is classed as cell-based. In a few lines:
as §2

Assay [12] relates to Lewis lung carcinoma cell line. Nature of the assay: Antitumor activity against mouse LLC cells implanted in C57BL/6 mouse assessed as tumor weight inhibition at 20 mg/kg, iv administered daily measured 11 days after tumor implantation. The assay is classed as functional, organism-based.
Assay [13] has as its target T2, Nucleotide-binding oligomerization domain-containing protein 2. Nature of the assay: Inhibition of NOD2 in human PBMC-derived macrophages assessed as reduction in MDP-stimulated p38 phosphorylation at 1 to 10 uM preincubated for 1 hr followed by MDP stimulation for 1 hr by Western blot analysis.
In assay [14] the target is Tumor necrosis factor (Homo sapiens) (UniProt P01375). Description: Inhibition of recombinant human TNFalpha expressed in HEK-Blue cells assessed as reduction in SEAP release preincubated for 3 hrs measured after 20 hrs by spectrophotometric analysis. The assay is classed as cell-based.
Chain of Tumor necrosis factor (Homo sapiens) (P01375 whole entry): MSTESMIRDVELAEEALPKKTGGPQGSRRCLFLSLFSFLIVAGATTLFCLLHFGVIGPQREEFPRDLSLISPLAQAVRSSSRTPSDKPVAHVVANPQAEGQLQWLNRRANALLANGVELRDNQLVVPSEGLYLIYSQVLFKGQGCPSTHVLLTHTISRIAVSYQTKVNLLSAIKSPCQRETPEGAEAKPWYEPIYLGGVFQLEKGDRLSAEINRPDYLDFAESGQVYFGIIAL

T2 sequence (Q9HC29 whole entry, the tested form may be a part): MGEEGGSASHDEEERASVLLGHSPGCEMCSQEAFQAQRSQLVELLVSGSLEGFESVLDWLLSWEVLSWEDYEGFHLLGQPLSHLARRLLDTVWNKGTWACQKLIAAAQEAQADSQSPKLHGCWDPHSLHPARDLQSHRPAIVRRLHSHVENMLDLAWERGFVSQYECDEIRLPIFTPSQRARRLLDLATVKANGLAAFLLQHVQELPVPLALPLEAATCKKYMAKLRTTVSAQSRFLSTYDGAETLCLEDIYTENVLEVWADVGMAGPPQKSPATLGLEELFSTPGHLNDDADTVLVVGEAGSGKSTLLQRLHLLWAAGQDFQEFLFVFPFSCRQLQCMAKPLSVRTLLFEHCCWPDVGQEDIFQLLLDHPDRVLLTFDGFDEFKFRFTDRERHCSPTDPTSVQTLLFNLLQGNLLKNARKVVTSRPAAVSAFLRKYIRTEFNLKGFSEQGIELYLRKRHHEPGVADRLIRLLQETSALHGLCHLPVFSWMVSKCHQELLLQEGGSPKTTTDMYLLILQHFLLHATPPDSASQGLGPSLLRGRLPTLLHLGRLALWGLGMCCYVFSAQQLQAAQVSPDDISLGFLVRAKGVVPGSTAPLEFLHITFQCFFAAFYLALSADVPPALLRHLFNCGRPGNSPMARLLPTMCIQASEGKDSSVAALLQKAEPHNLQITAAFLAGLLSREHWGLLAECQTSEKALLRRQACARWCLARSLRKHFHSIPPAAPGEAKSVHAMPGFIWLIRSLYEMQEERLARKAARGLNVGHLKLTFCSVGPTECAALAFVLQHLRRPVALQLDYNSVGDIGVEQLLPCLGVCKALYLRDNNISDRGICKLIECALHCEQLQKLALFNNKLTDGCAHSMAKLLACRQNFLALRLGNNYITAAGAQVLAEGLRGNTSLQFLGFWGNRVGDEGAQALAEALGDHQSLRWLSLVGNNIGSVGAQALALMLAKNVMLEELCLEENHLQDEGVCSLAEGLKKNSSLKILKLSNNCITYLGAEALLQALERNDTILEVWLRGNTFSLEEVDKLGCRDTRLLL

The term inhibition denotes the relative decrease from the control value, in per cent. Regarding `CCCNC(=O)CC[C@H]1NC(=O)c2cc(Oc3cccc(N(C)C)c3)c(NC(=O)COCc3ccccc3)cc2NC1=O`, the inhibition in assay [1] was 54.6%; in assay [3], 35.2%; in [4], 77.7%; in assay [5] it was “Dose-dependent effect”; in assay [7], 60.9%; in assay [8], “Dose-dependent effect”. Also, the inhibition entry in assay [2], in [9], in assay [10], in [11] and in [13] was “Active” each time. Also, the inhibition result in assay [6] and in assay [14] was “inactive” in each case. In addition, the TGI entry in assay [12] was “inactive”.

For the origin of these results see ChEMBL document CHEMBL4014339, “Discovery of 1,4-Benzodiazepine-2,5-dione (BZD) Derivatives as Dual Nucleotide Binding Oligomerization Domain Containing 1/2 (NOD1/NOD2) Antagonists Sensitizing Paclitaxel (PTX) To Suppress Lewis Lung Carcinoma (LLC) Growth in Vivo” (J Med Chem, 2017).
